A short description of data set [1]: GSH-induced H2S release assessed as peak H2S level in pH 7.4 PBS buffer containing 10% THF incubated for 2 hrs at room temperature in presence of cysteine by methylene blue based UV-Vis spectrometry. It is filed as physicochemical. The note with it: pH 7.4, 2 h. The method, boiled down: (§1)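 Donor (30 mM THF stock; 0.1 mM final) was added to PBS (pH 7.4, 50 mM)/THF 9:1 containing the stated thiol, at room temperature for 2 h. 1.0 mL aliquots were taken periodically into methylene blue cocktail (zinc acetate, N,N-dimethyl-p-phenylenediamine in HCl, FeCl3 in HCl) and reacted 15 min. Absorbance was read at 670 nm and H2S quantified against a Na2S calibration curve; peak concentration and peak time were recorded.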

A short description of data set [2]: […] peak time for H2S release in pH 7.4 PBS buffer containing 10% THF incubated for 2 hrs at room temperature in presence of cysteine by methylene blue based UV-Vis spectrometry. The data set is classed as physicochemical. Conditions: pH 7.4, 2 h. An outline of the steps:
as §1

Data set [3] can be described thus: GSH-induced H2S release assessed as peak H2S level in pH 7.4 PBS buffer containing 10% THF incubated for 2 hrs at room temperature in presence of 1 mM GSH by methylene blue based UV-Vis spectrometry. It is filed as physicochemical. Conditions: pH 7.4, 2 h. An outline of the steps:
as §1

Data set [4] deals with Mus musculus. Description: Cardioprotective activity in C57BL6/J mouse model of myocardial ischemia/reperfusion assessed as reduction in infarct size per area-at-risk at 100 ug/kg dosed through direct intracardiac injection at time of reperfusion by TTC staining method. The data set is classed as functional. The note with it: Myocardium. An outline of the steps: (§2)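 Male C57BL/6J mice, 10–12 weeks old, anesthetised with pentobarbital (50 mg/kg) plus ketamine (60 mg/kg). Left coronary artery occluded with PE-10 tubing for 45 min. Single intracardiac injection at reperfusion; vehicle 0.5% v/v THF in sterile saline. Reperfusion lasted 24 h, then area-at-risk and infarct measured by Evans blue/TTC staining. n = 6–17 per group.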

Data set [5] deals with Mus musculus. Kind of data set: Cardioprotective activity in C57BL6/J mouse model of myocardial ischemia/reperfusion assessed as reduction in infarct size per area-at-risk at 50 ug/kg dosed through direct intracardiac injection at time of reperfusion by TTC staining method. It is filed as functional. Conditions: Myocardium. The method, boiled down:
as §2

The nature of data set [6]: […] peak time for H2S release in pH 7.4 PBS buffer containing 10% THF incubated for 2 hrs at room temperature in presence of 1 mM GSH by methylene blue based UV-Vis spectrometry. The data set is classed as physicochemical. Conditions: pH 7.4, 2 h. An outline of the steps: as §1
In data set [7] the test system is Mus musculus. Kind of data set: Cardioprotective activity in C57BL6/J mouse model of myocardial ischemia/reperfusion assessed as reduction in infarct size per area-at-risk dosed through direct intracardiac injection at time of reperfusion by TTC staining method. It is filed as functional, organism-based. Conditions: Myocardium. An outline of the steps:
as §2

Data set [8] concerns H9c2. Kind of data set: Cytotoxicity against rat H9c2 cells assessed as reduction in cell viability at <40 uM incubated for 1 hr by CCK8 assay. The note with it: h9c2, 1 h. It is filed as cell-based. An outline of the steps: (§3)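 H9c2 cells (high-glucose DMEM, 10% FBS, 37 °C, 5% CO2) were exposed 1 h to donor over 20–160 μM, either alone or with 480 μM cysteine, then washed twice with PBS. Viability was measured by CCK-8 (1:10 dilution, 3 h at 37 °C, absorbance 450 nm). The mean OD of 4 wells was expressed as % of control, in triplicate.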
A general note: Tetrazolium dyes change colour on reduction, which living cells bring about.

In data set [9] the test system is Mus musculus. Description: Effect on area-at-risk per left ventricle in C57BL6/J mouse model of myocardial ischemia/reperfusion at 50 and 100 ug/kg dosed through direct intracardiac injection at time of reperfusion by TTC staining method. The data set is classed as organism-based, Heart left ventricle. The note with it: in vivo, 0.1 mg/kg. An outline of the steps:
as §2

Data set [10] relates to H9c2. Description: Cytotoxicity against rat H9c2 cells assessed as reduction in cell viability at 160 uM in presence of 480 uM cysteine incubated for 1 hr by CCK8 assay. The data set is classed as cell-based. Conditions: h9c2, 1 h. The method, boiled down:
as §3

The subject of data set [11] is Mus musculus. Kind of data set: Cardioprotective activity in C57BL6/J mouse model of myocardial ischemia/reperfusion assessed as reduction in circulating cardiac troponin-1 level at 100 ug/kg dosed through direct intracardiac injection at time of reperfusion. The data set is classed as functional, organism-based. Conditions: Heart. An outline of the steps:
(§4)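 Male C57BL/6J mice, 10–12 weeks old, were anesthetized with pentobarbital (50 mg/kg) plus ketamine (60 mg/kg). The left coronary artery was occluded for 45 min. At reperfusion, donor was injected intracardiac: dissolved in THF, diluted in sterile saline to 0.05 or 0.1 mg/mL, final 0.5% v/v THF. Vehicle was 0.5% THF in saline. Tail-vein blood was drawn at 4 h reperfusion for troponin I.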

In data set [12] the test system is H9c2. Kind of data set: Cytoprotective activity against H2O2-induced cell damage in rat H9c2 cells at 160 uM pre-incubated for 1 hr before H2O2 challenge for 5 hrs in presence of 480 uM cysteine by LDH release assay. The data set is classed as functional, cell-based. An outline of the steps:
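H9c2 cells at about 70% confluence were preconditioned 1 h with donor plus cysteine (480 μM), then treated with H2O2 (400 μM) for 5 h. Extracellular LDH was measured in supernatant; intracellular LDH in lysate made with 2% Triton X-100 in DMEM. Kit reaction ran 10 min at room temperature, read at 490/600 nm. % release = extracellular/(extracellular+intracellular). Run 4 times.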
A general note: Release of lactate dehydrogenase indicates damage to the cell membrane.

Data set [13] has as its system H9c2. Kind of data set: Cytoprotective activity against H2O2-induced cell damage in rat H9c2 cells assessed as reduction in mitochondrial membrane potential loss at 160 uM pre-incubated for 1 hr before H2O2 challenge for 5 hrs in presence of 480 uM cysteine by Rh123 dye based fluorescent microscopy. The data set is classed as functional. The method, boiled down:
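H9c2 cells were grown in high-glucose DMEM with 10% FBS at 37 °C, 5% CO2. They were pretreated 1 h with donor plus cysteine (480 μM), then given H2O2 (400 μM) for 5 h. Rh123 (10 mg/L) was added for 15 min at 37 °C. Fluorescence microscopy gave mean Rh123 intensity from four random fields.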

Data set [14] relates to Mus musculus. Kind of data set: Cardioprotective activity in C57BL6/J mouse model of myocardial ischemia/reperfusion assessed as reduction in circulating cardiac troponin-1 level at 50 ug/kg dosed through direct intracardiac injection at time of reperfusion. The note with it: Heart. It is filed as functional, organism-based. An outline of the steps:
as §4

The subject of data set [15] is H9c2. Description: Cytotoxicity against rat H9c2 cells assessed as reduction in cell viability at >80 uM incubated for 1 hr by CCK8 assay. It is filed as cell-based. The note with it: h9c2, 1 h. The method, boiled down: as §3
Data set [16] can be described thus: Induction of […] release in pH 7.4 PBS buffer containing 10% THF incubated for 2 hrs at room temperature in presence of 0.5 mM cysteine by methylene blue based UV-Vis spectrometry. It is filed as physicochemical. The note with it: pH 7.4, 2 h. An outline of the steps: as §1
A short description of data set [17]: Induction of […] release in pH 7.4 PBS buffer containing 10% THF incubated for 2 hrs at room temperature in presence of 2 mM cysteine by methylene blue based UV-Vis spectrometry. The note with it: pH 7.4, 2 h. The data set is classed as physicochemical. The method, boiled down: as §1

Structures are written as SMILES. Active and inactive are the calls of the source. No cut-off for these calls is given here.

For orientation: inhibition in vivo means the relative decrease from the control value, in per cent.

With `O=C(NSC(=O)c1ccc(F)cc1)c1ccccc1`, the Activity was 39.5 µM in data set [1]; 40.6 µM in [3]; “Non-toxic” in the data set on H9c2 [8]; “Non-toxic” with Mus musculus [9]; “Non-toxic” in the data set on H9c2 [10]; “Toxic” with H9c2 [15]. Also, the Time in data set [2] turned out to be 50 min; in data set [6], 55 min. For the same compound, the inhibition in vivo at 0.1 mg/kg in the data set on Mus musculus [4] is 50%. Also, in the data set with Mus musculus [5], the inhibition in vivo at 0.05 mg/kg is 50%. The inhibition result in the data set with Mus musculus [7] is “Dose-dependent effect”. The inhibition result in the data set with Mus musculus [11] and in the data set with Mus musculus [14] was “Active” each time. Further, the outcome in the data set with H9c2 [12] and with H9c2 [13] was Active.

For `O=C(NSC(=O)c1ccccc1)c1ccccc1`, the Activity entry was “Not Active” in data set [16]; 55.8 µM in [1]; 51.2 µM in [3]; “Active” in [17]; “Non-toxic” in the data set on H9c2 [8]; “Non-toxic” in the data set on Mus musculus [9]. In addition, the Activity entry in the data set with H9c2 [10] is “Non-toxic”; in the data set on H9c2 [15] it was “Toxic”. The Time in data set [2] was 55 min; in data set [6] it was 65 min. Moreover, the inhibition in vivo at 0.1 mg/kg in the data set with Mus musculus [4] was determined as 35%. Besides, the inhibition entry with Mus musculus [7] is “Dose-dependent effect”. In addition, the outcome in the data set on H9c2 [12] and in the data set with H9c2 [13] was Active.

The record behind these values is ChEMBL document CHEMBL3612036, “Design, Synthesis, and Cardioprotective Effects of N-Mercapto-Based Hydrogen Sulfide Donors” (J Med Chem, 2015).
